# Measurements published in publication PMC9052103 (RSC Advances, 2020).
# Experiments:
# Assay type in all cases: cell-based
# S. aureus ATCC BAA-1747 = assay: MIC, 96-well microtiter broth dilution; settings: Staphylococcus aureus, ATCCBAA1747|MRSA, read-out: MIC S. aureus ATCC BAA-1747
# E. coli ATCC 25922 = assay: MIC, 96-well microtiter broth dilution; settings: Escherichia coli, ATCC25922, read-out: MIC E. coli ATCC 25922
# S. aureus ATCC 29213 [1] = assay: MIC, 96-well microtiter broth dilution; settings: Staphylococcus aureus, ATCC29213, read-out: MIC S. aureus ATCC 29213
# E. faecium ATCC 49624 = assay: MIC, 96-well microtiter broth dilution; settings: Enterococcus faecium, ATCC49624, read-out: MIC E. faecium ATCC 49624
# E. coli ATCC BAA-2469 = assay: MIC, 96-well microtiter broth dilution
# E. faecium ATCC 700221 = assay: MIC, 96-well microtiter broth dilution; settings: Enterococcus faecium, ATCC700221, read-out: MIC E. faecium ATCC 700221
# S. aureus ATCC BAA-41 = assay: MIC, 96-well microtiter broth dilution; settings: Staphylococcus aureus, ATCCBAA41|MRSA, read-out: MIC S. aureus ATCC BAA-41
# S. aureus ATCC 43300 = assay: MIC, 96-well microtiter broth dilution; settings: Staphylococcus aureus, ATCC43300|MRSA, read-out: MIC S. aureus ATCC 43300
# S. aureus ATCC BAA-1720 = assay: MIC, 96-well microtiter broth dilution; settings: Staphylococcus aureus, ATCCBAA1720|MRSA, read-out: MIC S. aureus ATCC BAA-1720
# E. coli ATCC 8739 = assay: MIC, 96-well microtiter broth dilution; settings: Escherichia coli, ATCC8739, read-out: MIC E. coli ATCC 8739
# E. faecalis ATCC 29212 = assay: MIC, 96-well microtiter broth dilution; settings: Enterococcus faecalis, ATCC29212, read-out: MIC E. faecalis ATCC 29212
# [2] = test system: S. epidermidis ATCC 12228; assay: MIC, 96-well microtiter broth dilution; settings: Staphylococcus epidermidis, ATCC12228, read-out: MIC S. epidermidis ATCC 12228
# S. aureus ATCC 29213 [3] = assay: In vitro drug resistance development, serial passage
# How it was run: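 Serial passage against S. aureus ATCC 29213: culture from the 0.5 × MIC well of the prior MIC plate diluted to 5 × 10^5 CFU mL−1 and exposed to a range of test compound concentrations. MIC read after 24 h at 37 °C. Cycle repeated 35 times. Ciprofloxacin, vancomycin and rifampin passaged in parallel.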
SMILES,MIC (S. aureus ATCC BAA-1747),MIC (E. coli ATCC 25922),MIC (S. aureus ATCC 29213 [1]),MIC (E. faecium ATCC 49624),MIC against antibiotics resistant E. coli mutant NDM-1 strain (E. coli ATCC BAA-2469),MIC (E. faecium ATCC 700221),MIC (S. aureus ATCC BAA-41),MIC (S. aureus ATCC 43300),MIC (S. aureus ATCC BAA-1720),MIC (E. coli ATCC 8739),MIC (E. faecalis ATCC 29212),MIC [2],Increase of MIC after 35 passages (S. aureus ATCC 29213 [3])
"COc1cccc(OC)c1C(=O)N[C@@H]1C(=O)N2[C@@H]1SC(C)(C)[C@@H]2C(=O)O [meth, methicillin, reference compound]",256 µg/mL,2 µg/mL,0.5 µg/mL,4 µg/mL,> 64 µg/mL,1.5 µg/mL,1020 µg/mL,512 µg/mL,1020 µg/mL,> 64 µg/mL,1 µg/mL,0.5 µg/mL,
"C[n+]1c(/C=C/c2c[nH]c3ccccc23)cc(/C=C2\Sc3ccccc3N2CCCN2CCCC2)c2ccccc21.[I-] [Compound 4d1, 2-((E)-2-(1H-Indol-3-yl)vinyl)-1-methyl-4-((Z)-(3-(3-(pyrrolidin-1-yl)propyl)benzo[d]thiazol-2(3H)-ylidene)methyl)quinolin-1-ium iodide]",8 µg/mL,4 µg/mL,16 µg/mL,8 µg/mL,,16 µg/mL,4 µg/mL,8 µg/mL,8 µg/mL,16 µg/mL,32 µg/mL,2 µg/mL,
"C[n+]1c(/C=C/c2c[nH]c3ccccc23)cc(/C=C2\Sc3ccccc3N2CCCN2CCOCC2)c2ccccc21.[I-] [Compound 4c1, 2-((E)-2-(1H-Indol-3-yl)vinyl)-1-methyl-4-((Z)-(3-(3-morpholinopropyl)benzo[d]thiazol-2(3H)-ylidene)methyl)quinolin-1-ium iodide]",16 µg/mL,8 µg/mL,16 µg/mL,16 µg/mL,,8 µg/mL,16 µg/mL,16 µg/mL,16 µg/mL,64 µg/mL,16 µg/mL,2 µg/mL,
"C[n+]1c(/C=C/c2ccc(O)cc2)cc(/C=C2\Sc3ccccc3N2CCCN2CCOCC2)c2ccccc21.[I-] [Compound 4c2, 2-((E)-4-Hydroxystyryl)-1-methyl-4-((Z)-(3-(3-morpholinopropyl)benzo[d]thiazol-2(3H)-ylidene)methyl)quinolin-1-ium iodide]",16 µg/mL,4 µg/mL,16 µg/mL,8 µg/mL,,4 µg/mL,8 µg/mL,16 µg/mL,32 µg/mL,32 µg/mL,16 µg/mL,4 µg/mL,
"CC1(C)S[C@@H]2[C@H](NC(=O)[C@H](N)c3ccccc3)C(=O)N2[C@H]1C(=O)O [amp, ampicillin, reference compound]",> 64 µg/mL,1 µg/mL,> 64 µg/mL,0.25 µg/mL,> 64 µg/mL,> 64 µg/mL,> 64 µg/mL,> 64 µg/mL,> 64 µg/mL,2 µg/mL,0.5 µg/mL,> 64 µg/mL,
O=C(O)c1cn(C2CC2)c2cc(N3CCNCC3)c(F)cc2c1=O [ciprofloxacin],,,,,,,,,,,,,32 fold
